Measurements from ChEMBL document CHEMBL1157072 (Bioorg Med Chem, 2010).
Converted amounts (≈) assume the structure as drawn. The source made the active and inactive calls. The calls are words filed in the database; no cut-off is given here.

How the values were obtained:
[1] = Dissociation constant, pKa of the compound; format: physicochemical
Staphylococcus aureus [2] = assay: Antibacterial activity against Staphylococcus aureus NCTC 8325 carrying shuttle vector pMC-SK after 16 to 20 hrs by broth microdilution method; format: functional
Method in brief: (§1)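 Broth microdilution in cation-adjusted Mueller Hinton broth. Compounds were serially diluted twofold in DMSO at 50-fold final strength (2% DMSO final). The inoculum was 1 × 10^4 cells per well. Plates were incubated at 37 °C for 16–20 h, and growth was read as absorbance at 600 nm.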

Staphylococcus aureus [3] = assay: Antibacterial activity against Staphylococcus aureus NCTC 8325 carrying shuttle vector pMC-SK with mepR gene after 16 to 20 hrs by broth microdilution method; format: functional; method in brief: as §1
Staphylococcus aureus [4] = assay: Antibacterial activity against MBX-1090-resistant Staphylococcus aureus isolate d20A1 carrying shuttle vector pMC-SK after 16 to 20 hrs by broth microdilution method; format: functional; method in brief: as §1
Staphylococcus aureus [5] = assay: Antibacterial activity against MBX-1090-resistant Staphylococcus aureus isolate d20A1 carrying shuttle vector pMC-SK with mepR gene after 16 to 20 hrs by broth microdilution method; format: functional; method in brief: as §1
Staphylococcus aureus [6] = assay: Antibacterial activity against Staphylococcus aureus NCTC 8325 after 16 to 20 hrs by broth microdilution method; format: functional; method in brief: as §1
Staphylococcus aureus [7] = assay: Antibacterial activity against Staphylococcus aureus NCTC 8325 after 16 to 20 hrs by broth microdilution method in presence of efflux pump inhibitor reserpine; format: functional
Method in brief: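 Broth microdilution in cation-adjusted MHB with reserpine at 20 µg/ml final in the medium as efflux inhibitor. Twofold DMSO dilutions were made (2% DMSO final) with 1 × 10^4 cells per well. Incubation was 37 °C for 16–20 h, with growth read at 600 nm.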

Staphylococcus aureus [8] = assay: Antibacterial activity against Staphylococcus aureus NCTC 8325 harboring genetic deletion of mepR gene after 16 to 20 hrs by broth microdilution method; format: functional; method in brief: as §1
Staphylococcus aureus [9] = assay: Antibacterial activity against Staphylococcus aureus NCTC 8325 harboring genetic deletion of mepRA gene after 16 to 20 hrs by broth microdilution method; format: functional; method in brief: as §1
Staphylococcus aureus [10] = assay: Antibacterial activity against Staphylococcus aureus NCTC 8325 carrying expression vector pG154 after 16 to 20 hrs by broth microdilution method; format: functional; method in brief: as §1
Staphylococcus aureus [11] = assay: Antibacterial activity against Staphylococcus aureus NCTC 8325 carrying expression vector pG154 after 16 to 20 hrs by broth microdilution method in presence of anhydrous tetracycline; format: functional
Method in brief: (§2)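 Broth microdilution in cation-adjusted MHB containing anhydrous tetracycline at 100 ng/ml final to induce the pG154 expression vector. Twofold DMSO compound dilutions were used (2% DMSO final) with 1 × 10^4 cells per well. Incubation was 37 °C for 16–20 h, and absorbance was read at 600 nm.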

Staphylococcus aureus [12] = assay: Antibacterial activity against Staphylococcus aureus NCTC 8325 carrying expression vector pG154 with mepA gene after 16 to 20 hrs by broth microdilution method; format: functional; method in brief: as §1
Staphylococcus aureus [13] = assay: Antibacterial activity against Staphylococcus aureus NCTC 8325 carrying expression vector pG154 with mepA gene after 16 to 20 hrs by broth microdilution method in presence of anhydrous tetracycline; format: functional; method in brief: as §2
Staphylococcus aureus [14] = assay: Antibacterial activity against Staphylococcus aureus NCTC 8325 harboring genetic deletion of mepRA gene and carrying expression vector pG154 after 16 to 20 hrs by broth microdilution method; format: functional; method in brief: as §1
Staphylococcus aureus [15] = assay: Antibacterial activity against Staphylococcus aureus NCTC 8325 harboring genetic deletion of mepRA gene and carrying expression vector pG154 after 16 to 20 hrs by broth microdilution method in presence of anhydrous tetracycline; format: functional; method in brief: as §2
Staphylococcus aureus [16] = assay: Antibacterial activity against Staphylococcus aureus NCTC 8325 harboring genetic deletion of mepRA gene and carrying expression vector pG154 with mepA gene after 16 to 20 hrs by broth microdilution method; format: functional; method in brief: as §1
Staphylococcus aureus [17] = assay: Antibacterial activity against Staphylococcus aureus NCTC 8325 harboring genetic deletion of mepRA gene and carrying expression vector pG154 with mepA gene after 16 to 20 hrs by broth microdilution method in presence of anhydrous tetracycline; format: functional; method in brief: as §2
[18] = Selectivity ratio of MIC for MBX-1090-resistant Staphylococcus aureus isolate d20A1 to MIC for Staphylococcus aureus NCTC 8325; format: functional
Method in brief: (§3)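 Ratio of resistant-mutant MIC to NCTC 8325 MIC. Both MICs came from broth microdilution in cation-adjusted MHB with 2% DMSO final and 1 × 10^4 cells per well, incubated at 37 °C for 16–20 h and read at 600 nm.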

[19] = Selectivity ratio of MIC for MBX-1090-resistant Staphylococcus aureus isolate d20B1 to MIC for Staphylococcus aureus NCTC 8325; format: functional; method in brief: as §3
[20] = Selectivity ratio of MIC for MBX-1090-resistant Staphylococcus aureus isolate d20C1 to MIC for Staphylococcus aureus NCTC 8325; format: functional; method in brief: as §3
Staphylococcus aureus [21] = assay: Induction of mepA gene expression in Staphylococcus aureus NCTC 8325 at 0.8 ug/ml by RT-PCR analysis; format: functional, organism-based
Method in brief: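 NCTC 8325 diluted 1/200 in TSB and grown at 37 °C (250 rpm) to OD600 0.3. 5 ml aliquots exposed 3 h to compound or DMSO (2% final), triplicate cultures pooled. RNA was DNase-treated and 1 µg primed with random hexamers for cDNA, with a no-RT control. mepA signal normalized to rho, untreated set to 1. Mean of three experiments ± SD.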

Staphylococcus aureus [22] = assay: Induction of mepR gene expression in Staphylococcus aureus NCTC 8325 at 0.8 ug/ml by RT-PCR analysis; format: functional, organism-based
Staphylococcus aureus [23] = assay: Upregulation of mepR gene expression in MBX-1090-resistant Staphylococcus aureus isolate d20A1 at 0.8 ug/ml by RT-PCR analysis relative to wild type; format: functional
Staphylococcus aureus [24] = assay: Upregulation of mepA gene expression in MBX-1090-resistant Staphylococcus aureus isolate d20A1 at 0.8 ug/ml by RT-PCR analysis relative to wild type; format: functional
Staphylococcus aureus [25] = assay: Upregulation of mepB gene expression in MBX-1090-resistant Staphylococcus aureus isolate d20A1 at 0.8 ug/ml by RT-PCR analysis relative to wild type; format: functional
Staphylococcus aureus [26] = assay: Upregulation of conventional hypothetical protein mRNA expression in MBX-1090-resistant Staphylococcus aureus isolate d20A1 at 0.8 ug/ml by RT-PCR analysis relative to wild type; format: functional
Staphylococcus aureus [27] = assay: Downregulation of protein A gene expression in MBX-1090-resistant Staphylococcus aureus isolate d20A1 at 0.8 ug/ml by RT-PCR analysis relative to wild type; format: functional
Staphylococcus aureus [28] = assay: Downregulation of ribH gene expression in MBX-1090-resistant Staphylococcus aureus isolate d20A1 at 0.8 ug/ml by RT-PCR analysis relative to wild type; format: functional
Staphylococcus aureus [29] = assay: Downregulation of ribA gene expression in MBX-1090-resistant Staphylococcus aureus isolate d20A1 at 0.8 ug/ml by RT-PCR analysis relative to wild type; format: functional
Staphylococcus aureus [30] = assay: Downregulation of ribE gene expression in MBX-1090-resistant Staphylococcus aureus isolate d20A1 at 0.8 ug/ml by RT-PCR analysis relative to wild type; format: functional
Staphylococcus aureus [31] = assay: Downregulation of ribD gene expression in MBX-1090-resistant Staphylococcus aureus isolate d20A1 at 0.8 ug/ml by RT-PCR analysis relative to wild type; format: functional
Staphylococcus aureus [32] = assay: microbe, parasite or virus in culture; conditions: isolate d20A1

C(=C\c1cc2ccc(C3=NCCN3)cc2[nH]1)/c1cc2ccc(C3=NCCN3)cc2[nH]1
pKa [1]: 9.6 | MIC (Staphylococcus aureus [2]): 1 µg/mL (≈ 2.53 µM) | MIC (Staphylococcus aureus [3]): 1 µg/mL (≈ 2.53 µM) | MIC (Staphylococcus aureus [4]): 8 µg/mL (≈ 20.3 µM) | MIC (Staphylococcus aureus [5]): 1 µg/mL (≈ 2.53 µM) | MIC (Staphylococcus aureus [6]): 1 µg/mL (≈ 2.53 µM) | MIC (Staphylococcus aureus [7]): 0.5 µg/mL | MIC (Staphylococcus aureus [8]): 4 µg/mL (≈ 10.1 µM) | MIC (Staphylococcus aureus [9]): 1 µg/mL (≈ 2.53 µM) | MIC (Staphylococcus aureus [10]): 1 µg/mL (≈ 2.53 µM) | MIC (Staphylococcus aureus [11]): 1 µg/mL | MIC (Staphylococcus aureus [12]): 1 µg/mL (≈ 2.53 µM) | MIC (Staphylococcus aureus [13]): 8 µg/mL | MIC (Staphylococcus aureus [14]): 1 µg/mL (≈ 2.53 µM) | MIC (Staphylococcus aureus [15]): 1 µg/mL | MIC (Staphylococcus aureus [16]): 1 µg/mL (≈ 2.53 µM) | MIC (Staphylococcus aureus [17]): 4 µg/mL | Selectivity ratio [18]: 8 | Selectivity ratio [19]: 8 | Selectivity ratio [20]: 8 | Activity (Staphylococcus aureus [21]): inactive | Activity (Staphylococcus aureus [22]): inactive | fold change (FC) (Staphylococcus aureus [23]): 1.7 | fold change (FC) (Staphylococcus aureus [24]): 2 | fold change (FC) (Staphylococcus aureus [25]): 1 | fold change (FC) (Staphylococcus aureus [26]): 15.3 | fold change (FC) (Staphylococcus aureus [27]): 3.1 | fold change (FC) (Staphylococcus aureus [28]): 1.9 | fold change (FC) (Staphylococcus aureus [29]): 3 | fold change (FC) (Staphylococcus aureus [30]): 2.6 | fold change (FC) (Staphylococcus aureus [31]): 1.4 | MIC (Staphylococcus aureus [32]): 8 µg/mL (≈ 20.3 µM)
